Values after ≈ are worked out from the molar mass of the structure shown. Active and inactive are the calls of the source. The rule behind the calls is not given here.
Tests used:
[1] = system: Bacillus thuringiensis; assay: Antibacterial activity against Bacillus thuringiensis measured after 5 to 6 hrs by microdilution titre technique; type: functional
[2] = system: Escherichia coli; assay: Antibacterial activity against Escherichia coli measured after 5 to 6 hrs by microdilution titre technique; type: functional
[3] = system: Bacillus subtilis; assay: Antibacterial activity against Bacillus subtilis ATCC 6051 by microdilution assay; type: functional
In short: (§1)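 Turbidimetric broth microdilution. Log-phase cells were washed and resuspended in broth (LB at 37 °C for B. subtilis and S. aureus; oat bran broth at 28 °C for S. scabies) and seeded at 1 × 10⁵ CFU/mL. Twofold serial dilutions were made with DMSO ≤1% (v/v). A620 was read, then plates were incubated with vigorous shaking. MIC was the lowest concentration with no apparent growth versus vehicle-only medium without cells. Run in triplicate.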

[4] = system: Streptomyces scabiei; assay: Antibacterial activity against Streptomyces scabiei CGMCC4.7610246 by microdilution assay; type: functional; in short: as §1
[5] = system: Staphylococcus aureus; assay: Antibacterial activity against Staphylococcus aureus ATCC 25923 by microdilution assay; type: functional; in short: as §1
[6] = system: Staphylococcus aureus; assay: Antibacterial activity against methicillin-resistant Staphylococcus aureus by microdilution assay; type: functional
In short: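 Log-phase cells seeded at 1 × 10⁵ CFU/mL. Twofold serial dilutions made in broth with DMSO cosolvent, at most 1% v/v. Turbidity read at 620 nm before and after incubation with vigorous shaking. MIC is the lowest concentration with no apparent growth versus the medium-plus-vehicle control. Run in triplicate.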

[7] = system: Escherichia coli; assay: Antibacterial activity against Escherichia coli at 100 uM measured after 5 to 6 hrs by microdilution assay; type: functional, organism-based
[8] = system: Pseudomonas aeruginosa; assay: Antibacterial activity against Pseudomonas aeruginosa at 100 uM measured after 5 to 6 hrs by microdilution assay; type: functional, organism-based
[9] = system: Pseudomonas aeruginosa; assay: Antibacterial activity against multi-drug resistant Pseudomonas aeruginosa at 100 uM measured after 5 to 6 hrs by microdilution assay; type: functional, organism-based
In short: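 Log-phase cells seeded at 1 × 10⁵ CFU/mL. Single-dose screen at 100 μM, with DMSO cosolvent at most 1% v/v. Growth measured turbidimetrically at 620 nm, before and after incubation with vigorous shaking.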

[10] = system: Bacillus subtilis; assay: Antibacterial activity against Bacillus subtilis ATCC 6051 by time-kill analysis; type: functional, organism-based
In short: (§2)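 Time-kill in LB at 37 °C. B. subtilis or S. aureus suspensions were set at 5 × 10⁵ CFU/mL and exposed to 0.5×, 1×, 2× and 4× MIC alongside negative and positive controls. Samples of 1 mL were taken at 0, 2, 4, 6, 8, 12 and 24 h, serially diluted and plated for viable counts, and survival was calculated. Three repeats.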

[11] = system: Streptomyces scabiei; assay: Antibacterial activity against Streptomyces scabiei CGMCC4.7610246 by time-kill analysis; type: functional, organism-based
In short: (§3)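 Killing kinetics for S. scabies in oat bran broth at 28 °C, starting at 5 × 10⁵ CFU/mL. Exposure was 0.5×, 1×, 2× or 4× MIC, with negative and positive controls. Samples of 1 mL were withdrawn at 0, 4, 8, 16, 24 and 36 h, serially diluted and plated, and survival was calculated from colony counts. Performed in triplicate.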

[12] = system: Staphylococcus aureus; assay: Antibacterial activity against Staphylococcus aureus ATCC 25923 by time-kill analysis; type: functional, organism-based; in short: as §2
[13] = system: Bacillus subtilis; assay: Antibacterial activity against Bacillus subtilis ATCC 6051 at 0.5 times MIC by time-kill analysis; type: functional, organism-based; in short: as §2
[14] = system: Streptomyces scabiei; assay: Antibacterial activity against Streptomyces scabiei CGMCC4.7610246 at 0.5 times MIC by time-kill analysis; type: functional, organism-based; in short: as §3
[15] = system: Staphylococcus aureus; assay: Antibacterial activity against Staphylococcus aureus ATCC 25923 at 0.5 times MIC by time-kill analysis; type: functional, organism-based; in short: as §2
[16] = system: Bacillus subtilis; assay: Upregulation of ykuD expression in Bacillus subtilis ATCC 6051 at 0.5 times MIC by qRT-PCR analysis; type: functional, organism-based
In short: (§4)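 Bacteria were grown in broth with compound at 0.5 × MIC or vehicle to exponential phase (OD620 = 0.4) and then pelleted. Total RNA was reverse-transcribed, and SYBR-based real-time PCR was run against housekeeping genes. Relative expression versus control was calculated by 2^−ΔΔCT. Mean ± SEM, n = 3, significance at p < 0.05.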

[17] = system: Bacillus subtilis; assay: Upregulation of lytF expression in Bacillus subtilis ATCC 6051 at 0.5 times MIC by qRT-PCR analysis; type: functional, organism-based; in short: as §4
[18] = system: Staphylococcus aureus; assay: Effect on lytM expression in Staphylococcus aureus ATCC 25923 at 0.5 times MIC by qRT-PCR analysis; type: functional, organism-based; in short: as §4
[19] = system: Staphylococcus aureus; assay: Inhibition of lytM expression in methicillin-resistant Staphylococcus aureus at 0.5 times MIC by qRT-PCR analysis; type: functional, organism-based
In short: (§5)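 MRSA grown in broth containing either 0.5 × MIC of test compound or vehicle alone. Cells harvested at exponential phase (OD₆₂₀ = 0.4). Total RNA reverse-transcribed, then SYBR-based real-time PCR run. Relative expression computed by the 2^−ΔΔCT method against the vehicle control or the parent-acid-treated group. Mean ± SEM, n = 3; significance set at p < 0.05.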

[20] = system: Staphylococcus aureus; assay: Increase in fmhB expression in Staphylococcus aureus ATCC 25923 at 0.5 times MIC by qRT-PCR analysis relative to control; type: functional, organism-based; in short: as §4
[21] = system: Staphylococcus aureus; assay: Increase in fmhB expression in Staphylococcus aureus ATCC 25923 at 0.5 times MIC by qRT-PCR analysis relative to 18-beta-glycyrrhetinic acid; type: functional, organism-based; in short: as §4
[22] = system: Staphylococcus aureus; assay: Increase in fmhB expression in methicillin-resistant Staphylococcus aureus at 0.5 times MIC by qRT-PCR analysis relative to control; type: functional, organism-based; in short: as §5
[23] = system: Staphylococcus aureus; assay: Increase in fmhB expression in Staphylococcus aureus at 0.5 times MIC by qRT-PCR analysis relative to 18-beta-glycyrrhetinic acid; type: functional, organism-based; in short: as §4
[24] = system: Bacillus subtilis; assay: Reduction in mmD expression in Bacillus subtilis ATCC 6051 at 0.5 times MIC by qRT-PCR analysis relative to control; type: functional, organism-based; in short: as §4
[25] = system: Staphylococcus aureus; assay: Reduction in narG expression in Staphylococcus aureus ATCC 25923 at 0.5 times MIC by qRT-PCR analysis relative to control; type: functional, organism-based; in short: as §4
[26] = system: Staphylococcus aureus; assay: Reduction in narG expression in methicillin-resistant Staphylococcus aureus at 0.5 times MIC by qRT-PCR analysis relative to control; type: functional, organism-based; in short: as §5
[27] = system: Bacillus subtilis; assay: Upregulation of yhdT expression in Bacillus subtilis ATCC 6051 at 0.5 times MIC by qRT-PCR analysis relative to control; type: functional, organism-based; in short: as §4
[28] = system: Bacillus subtilis; assay: Upregulation of yqhB expression in Bacillus subtilis ATCC 6051 at 0.5 times MIC by qRT-PCR analysis relative to control; type: functional, organism-based; in short: as §4
[29] = system: Staphylococcus aureus; assay: Upregulation of seaR expression in Staphylococcus aureus ATCC 25923 at 0.5 times MIC by qRT-PCR analysis relative to control; type: functional, organism-based; in short: as §4
[30] = system: Staphylococcus aureus; assay: Upregulation of hla expression in Staphylococcus aureus ATCC 25923 at 0.5 times MIC by qRT-PCR analysis relative to control; type: functional, organism-based; in short: as §4
[31] = system: Staphylococcus aureus; assay: Inhibition of seaR expression in methicillin-resistant Staphylococcus aureus at 0.5 times MIC by qRT-PCR analysis relative to control; type: functional, organism-based; in short: as §5
[32] = system: Staphylococcus aureus; assay: Inhibition of hla expression in methicillin-resistant Staphylococcus aureus at 0.5 times MIC by qRT-PCR analysis relative to control; type: functional, organism-based; in short: as §5
[33] = system: Staphylococcus aureus; assay: Down regulation of mecA gene in methicillin-resistant Staphylococcus aureus at 0.5 times MIC by qRT-PCR analysis relative to control; type: functional, organism-based; in short: as §5
[34] = system: Staphylococcus aureus; assay: Down regulation of mecA gene in methicillin-resistant Staphylococcus aureus at 0.5 times MIC by qRT-PCR analysis relative to 18-beta-glycyrrhetinic acid; type: functional, organism-based; in short: as §5
[35] = system: Escherichia coli; assay: Antibacterial activity against Escherichia coli ATCC 25922 measured after overnight incubation by microplate dilution assay; type: functional
[36] = system: Streptomyces scabiei; assay: Reduction in murX expression in Streptomyces scabiei CGMCC4.7610246 at 0.5 times MIC by qRT-PCR analysis relative to control; type: functional, organism-based; in short: as §4
[37] = system: Streptomyces scabiei; assay: Reduction in p450 expression in Streptomyces scabiei CGMCC4.7610246 at 0.5 times MIC by qRT-PCR analysis relative to control; type: functional, organism-based; in short: as §4

SMILES	MIC [1]	MIC [2]	MIC [3]	MIC [4]	MIC [5]	MIC [6]	Activity [7]	Activity [8]	Activity [9]	Activity [10]	Activity [11]	Activity [12]	Activity [13]	Activity [14]	Activity [15]	further results
CC1(C)CC[C@]2(C(=O)O)CC[C@]3(C)C(=CC[C@@H]4[C@@]5(C)C[C@@H](O)[C@H](O)C(C)(C)[C@@H]5CC[C@]43C)[C@@H]2C1 [MASLINIC ACID]	0.9 µg/mL (≈ 1.9 µM)	3.9 µg/mL (≈ 8.25 µM)														
CCOC(=O)[C@@]1(C)CC[C@]2(C)CC[C@]3(C)C(=CC[C@@H]4[C@@]5(C)[C@@H](O)[C@H](O)[C@H](O)C(C)(C)[C@@H]5CC[C@]43C)[C@@H]2C1			2 µg/mL (≈ 3.87 µM)	4.1 µg/mL (≈ 7.93 µM)	1 µg/mL (≈ 1.94 µM)	1 µg/mL (≈ 1.94 µM)	inactive	inactive	inactive	Dose-dependent effect	Dose-dependent effect	Dose-dependent effect	inactive	inactive	inactive	Activity [16]: Active; Activity [17]: Active; Activity [18]: inactive; inhibition [19]: Active; Activity [20]: Active; Activity [21]: Active; Activity [22]: Active; Activity [23]: Active; Activity [24]: Active; Activity [25]: Active; Activity [26]: Active; Activity [27]: Active; Activity [28]: Active; Activity [29]: Active; Activity [30]: Active; inhibition [31]: Active; inhibition [32]: Active; Activity [33]: Active; Activity [34]: Active
CC1(C)[C@@H](O)C[C@H](O)[C@]2(C)[C@H]3CC=C4[C@@H]5C[C@@](C)(C(=O)O)CC[C@]5(C)CC[C@@]4(C)[C@]3(C)CC[C@@H]12																MIC [35]: 16 µg/mL (≈ 33.8 µM)
CC1(C)CC[C@]2(C(=O)O)CC[C@]3(C)C(=CC[C@@H]4[C@@]5(C)CC[C@H](O)C(C)(C)[C@@H]5CC[C@]43C)[C@@H]2C1 [OLEANOLIC_ACID]	1.9 µg/mL (≈ 4.16 µM)	7.8 µg/mL (≈ 17.1 µM)														
COC(=O)[C@@]1(C)CC[C@]2(C)CC[C@]3(C)C(=CC[C@@H]4[C@@]5(C)[C@@H](O)[C@H](O)[C@H](O)C(C)(C)[C@@H]5CC[C@]43C)[C@@H]2C1			4 µg/mL (≈ 7.96 µM)	1 µg/mL (≈ 1.99 µM)	2 µg/mL (≈ 3.98 µM)	> 32 µg/mL	inactive	inactive	inactive	Dose-dependent effect	Dose-dependent effect	Dose-dependent effect	inactive	inactive	inactive	Activity [36]: Active; Activity [37]: Active

— ChEMBL document CHEMBL4477166, “18β-Glycyrrhetinic Acid Derivatives Possessing a Trihydroxylated A Ring Are Potent Gram-Positive Antibacterial Agents” (2016)
